Measurements reported in ChEMBL document CHEMBL1275259, “In vitro antituberculosis activities of ACH-702, a novel isothiazoloquinolone, against quinolone-susceptible and quinolone-resistant isolates” (Antimicrob Agents Chemother, 2010).
pIC50: −log10 of the molar value. ≈ marks a conversion by molar mass, not a printed value.

Assays:
DNA gyrase subunit A [1] = biological target: DNA gyrase subunit A (Mycobacterium tuberculosis, UniProt P9WG47, A90V); test: Inhibition of DNA supercoiling activitysof Mycobacterium tuberculosis DNA gyrase subunit A A90V mutant
DNA gyrase subunit A [2] = biological target: DNA gyrase subunit A (Mycobacterium tuberculosis, UniProt P9WG47, D94G); test: Inhibition of DNA supercoiling activity of Mycobacterium tuberculosis DNA gyrase subunit A D94G mutant
[3] = test system: Mycobacterium tuberculosis; test: Antimicrobial activity against streptomycin-resistant Mycobacterium tuberculosis isolate 8; assay type: functional
Method in brief: (§1)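 Broth microdilution MIC in modified 7H10 broth (pH 6.6). Drugs dissolved in DMSO at 1 mg/ml, then serially diluted. Isolates grown 5 to 10 days at 37°C on a rotary shaker, diluted to 100 Klett units and frozen. Final inoculum about 6 × 10^4 CFU/ml (range 1.2 × 10^4 to 2.6 × 10^5). Duplicate wells, sealed, read after about 21 days at 37°C in ambient air.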

[4] = test system: Mycobacterium tuberculosis; test: Antimicrobial activity against multidrug-resistant Mycobacterium tuberculosis isolate 9; assay type: functional; method in brief: as §1
[5] = test system: Mycobacterium tuberculosis; test: Antimicrobial activity against quinolone-resistant Mycobacterium tuberculosis isolate 10; assay type: functional; method in brief: as §1
[6] = test system: Mycobacterium tuberculosis; test: Antimicrobial activity against quinolone-resistant Mycobacterium tuberculosis isolate 11; assay type: functional; method in brief: as §1
[7] = test system: Mycobacterium tuberculosis; test: Antimicrobial activity against quinolone-resistant Mycobacterium tuberculosis isolate 12; assay type: functional; method in brief: as §1
[8] = test system: Mycobacterium tuberculosis; test: Antimicrobial activity against isoniazid-resistant Mycobacterium tuberculosis isolate 15; assay type: functional; method in brief: as §1
[9] = test system: Mycobacterium tuberculosis; test: Antimicrobial activity against extensively drug-resistant Mycobacterium tuberculosis isolate 16; assay type: functional; method in brief: as §1
[10] = test system: Mycobacterium tuberculosis; test: Antimicrobial activity against extensively drug-resistant Mycobacterium tuberculosis isolate 17; assay type: functional; method in brief: as §1
[11] = test system: Mycobacterium tuberculosis; test: Antimicrobial activity against extensively drug-resistant Mycobacterium tuberculosis isolate 18; assay type: functional; method in brief: as §1
[12] = test system: Mycobacterium tuberculosis; test: Antimicrobial activity against multidrug-resistant Mycobacterium tuberculosis isolate 19; assay type: functional; method in brief: as §1
[13] = test system: Mycobacterium tuberculosis; test: Antimicrobial activity against multidrug drug-resistant Mycobacterium tuberculosis isolate 20; assay type: functional; method in brief: as §1

Row | SMILES | pIC50 (DNA gyrase subunit A [1]) | pIC50 (DNA gyrase subunit A [2]) | MIC [3] | MIC [4] | MIC [5] | MIC [6] | MIC [7] | MIC [8] | MIC [9] | MIC [10] | MIC [11] | MIC [12] | MIC [13]
1 | C[C@H]1COc2c(N3CCN(C)CC3)c(F)cc3c(=O)c(C(=O)O)cn1c23 [LEVOFLOXACIN] | < 3.52 | < 3.52 |  |  |  |  |  |  |  |  |  |  | 
2 | COc1c(N2C[C@@H]3CCCN[C@@H]3C2)c(F)cc2c(=O)c(C(=O)O)cn(C3CC3)c12 [MOXIFLOXACIN] |  |  | 0.06 µg/mL (≈ 0.149 µM) | 0.06 µg/mL (≈ 0.149 µM) | > 8 µg/mL | 4 µg/mL (≈ 9.96 µM) | 8 µg/mL (≈ 19.9 µM) | 0.06 µg/mL (≈ 0.149 µM) | 1 µg/mL (≈ 2.49 µM) | 2 µg/mL (≈ 4.98 µM) | 1 µg/mL (≈ 2.49 µM) | 0.03 µg/mL (≈ 0.0747 µM) | 0.03 µg/mL (≈ 0.0747 µM)
3 | CN[C@@H]1[C@H](O[C@H]2[C@H](O[C@H]3[C@H](O)[C@@H](O)[C@H](N=C(N)N)[C@@H](O)[C@@H]3N=C(N)N)O[C@@H](C)[C@]2(O)C=O)O[C@@H](CO)[C@H](O)[C@H]1O [STREPTOMYCIN] |  |  |  | 32 µg/mL (≈ 55 µM) |  |  |  |  |  |  |  |  | 
4 | NNC(=O)c1ccncc1 [ISONIAZID] |  |  | 0.125 µg/mL (≈ 0.911 µM) | 4 µg/mL (≈ 29.2 µM) | 0.03 µg/mL (≈ 0.219 µM) | 0.03 µg/mL (≈ 0.219 µM) | 0.03 µg/mL (≈ 0.219 µM) | > 8 µg/mL | 1 µg/mL (≈ 7.29 µM) | 1 µg/mL (≈ 7.29 µM) | 2 µg/mL (≈ 14.6 µM) | 2 µg/mL (≈ 14.6 µM) | 2 µg/mL (≈ 14.6 µM)
5 | CO[C@H]1/C=C/O[C@@]2(C)Oc3c(C)c(O)c4c(O)c(c(/C=N/N5CCN(C)CC5)c(O)c4c3C2=O)NC(=O)/C(C)=C\C=C\[C@H](C)[C@H](O)[C@@H](C)[C@@H](O)[C@@H](C)[C@H](OC(C)=O)[C@@H]1C [RIFAMPIN] |  |  | 0.008 µg/mL (≈ 0.00972 µM) | 64 µg/mL (≈ 77.8 µM) | 0.004 µg/mL (≈ 0.00486 µM) | 0.03 µg/mL (≈ 0.0365 µM) | 0.004 µg/mL (≈ 0.00486 µM) | 0.002 µg/mL (≈ 0.00243 µM) | 8 µg/mL (≈ 9.72 µM) | 8 µg/mL (≈ 9.72 µM) | 8 µg/mL (≈ 9.72 µM) | 64 µg/mL (≈ 77.8 µM) | 16 µg/mL (≈ 19.4 µM)
6 | COc1c(N2CC[C@@H](C(C)(C)N)C2)c(F)cc2c(=O)c3c(=O)[nH]sc3n(C3CC3)c12 | 5.34 | 5.10 | 0.25 µg/mL (≈ 0.578 µM) | 0.06 µg/mL (≈ 0.139 µM) | 0.125 µg/mL (≈ 0.289 µM) | 0.25 µg/mL (≈ 0.578 µM) | 1 µg/mL (≈ 2.31 µM) | 0.06 µg/mL (≈ 0.139 µM) | 0.5 µg/mL (≈ 1.16 µM) | 1 µg/mL (≈ 2.31 µM) | 0.125 µg/mL (≈ 0.289 µM) | 0.03 µg/mL (≈ 0.0694 µM) | 0.03 µg/mL (≈ 0.0694 µM)
7 | COc1c(N2CCNC(C)C2)c(F)cc2c(=O)c(C(=O)O)cn(C3CC3)c12 (stereo unspecified) [GATIFLOXACIN] | 4.55 | 4.36 |  |  |  |  |  |  |  |  |  |  | 
